# Screening data from PubChem.
# SIRT5 block = SIRT5 desuccinylase inhibitors, primary screen, biochemical, fluorescence imaging, single point, set 5 | Purified SirT5, succinyl-peptide AMC, trypsin-coupled fluorescence | NAD-dependent protein deacylase sirtuin-5, mitochondrial (Homo sapiens), Q9NXA8 | AID 652115, 2013 | inhibition, % at 15 µM | actives 1.1% (n = 330,000); in the data active = inhibition above about 15%; inconclusive = no clear call, values can overlap the other calls
# ERp5 block = inhibitors of ERp5-driven insulin aggregation, primary screen, biochemical, turbidity, absorbance 650 nm, single point. Protein disulfide-isomerase A6 (Homo sapiens), Q15084. 90 min. actives 0.05% (n = 350,000). inhibition, % at 9.99 µM;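 active = mean replicate inhibition above about 25%, with every replicate also reaching it, limit read from the data, passing the limit was not always enough; inconclusive = only one of those two criteria met; inactive = neither criterion met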
# FN deposition inh = inhibitors of fibronectin matrix deposition, primary screen, AH1F cells, Alexa488-fibronectin fluorescence, plate reader | AH1F fibroblasts, overnight | inhibition, % at 12.6 µM | actives 0.086% (n = 350,000);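 active = mean inhibition across replicates of 30% or more, regardless of how many single replicates reach that level; inconclusive = mean under 30% yet at least half of replicates reach 30%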
#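 Measured by – fluorescence 485/525 nm · System – AH1F fibroblast monolayer, labelled fibronectin deposition · Amount – 10000 cells per well · Buffer or medium – serum-reduced DMEM (2% serum) · Doses – single dose, pinned · Also added – fluorescent fibronectin at 24 nM final · Schedule – 1 h cell attachment, overnight exposure to compound and label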
# MLL AF4-AF9 inh = inhibitors of AF4 peptide binding to AF9, primary screen, biochemical, AlphaScreen, biotin-AF4 peptide, FLAG-AF9, single point; inhibition, % at 10 µM; Protein AF-9 (Homo sapiens), P42568; actives 0.47% (n = 350,000);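 active = every replicate reaching a set inhibition limit, whatever the replicate mean, cut at about 25% in these data; inconclusive = mean inhibition reaches that limit but some replicates miss it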
# Target sequence (P42568 whole entry, looked up): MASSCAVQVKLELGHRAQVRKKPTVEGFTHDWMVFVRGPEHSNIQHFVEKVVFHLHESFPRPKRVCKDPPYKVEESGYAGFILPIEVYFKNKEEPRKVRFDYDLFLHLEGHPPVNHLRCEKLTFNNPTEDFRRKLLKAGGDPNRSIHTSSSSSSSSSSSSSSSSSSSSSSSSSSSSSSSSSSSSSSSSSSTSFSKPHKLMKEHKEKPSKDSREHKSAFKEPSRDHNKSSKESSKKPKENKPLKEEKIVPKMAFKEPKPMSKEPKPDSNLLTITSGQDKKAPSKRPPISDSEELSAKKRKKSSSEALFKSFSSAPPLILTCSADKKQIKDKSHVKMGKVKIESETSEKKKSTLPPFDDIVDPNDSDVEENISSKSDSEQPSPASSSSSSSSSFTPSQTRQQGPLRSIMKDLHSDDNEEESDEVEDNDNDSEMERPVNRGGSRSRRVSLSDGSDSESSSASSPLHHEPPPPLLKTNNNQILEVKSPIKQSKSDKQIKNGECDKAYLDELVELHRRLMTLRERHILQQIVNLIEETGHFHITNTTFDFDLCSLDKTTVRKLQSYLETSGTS
# PDI inh = inhibitors of human PDI, primary screen, biochemical, turbidity, single point, plate reader; Protein disulfide-isomerase (Homo sapiens), P07237; PDI insulin aggregation turbidity, A650, 90 min; inhibition, % at 10 µM; actives 0.052% (n = 350,000); AID 588391, 2011;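 active = mean inhibition across replicates of 30% or more, whatever share of single replicates reach that level; inconclusive = mean inhibition below 30% while every single replicate reaches 30%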
# Numbers stand for hits; n = inactive; u = inconclusive; x = no result given; ! = a repeat was not active. A selection: hits, their analogues and other compounds. The true share with any hit is near 1.3%.
SMILES,SIRT5 block,ERp5 block,FN deposition inh,MLL AF4-AF9 inh,PDI inh
COc1ccc(C(=O)O/N=C(\N)c2ccccn2)c(OC)c1,n,n,n,n,n
Cc1ccc(S(=O)(=O)c2nc(Cc3ccccc3)oc2N2CCOCC2)cc1,18,n,n,n,n
Cn1c(SCC(=O)NC2CCCCC2)nnc1-c1ccccn1,n,n,x,n,n
Nc1ccccc1S(=O)(=O)C(F)F,n,n,n,n,n
COc1ccc(NC(=O)Nc2ccc3c(c2)C(=O)N([C@H](C)CO)C[C@@H](C)[C@@H](CN(C)C(=O)Nc2ccc(C(F)(F)F)cc2)O3)cc1,15,n,x,n,x
COc1ccc(CN(C)C[C@H]2OCCCC[C@@H](C)Oc3ccc(NC(=O)Nc4ccc(F)cc4)cc3C(=O)N([C@@H](C)CO)C[C@@H]2C)cc1,100,n,x,n,x
C=CCn1c(=O)c2c3c(sc2n2c(Nc4ccc(C(=O)OCC)cc4)nnc12)CCCC3,x,x,n,x,n
O=C(COC(=O)c1ccc([N+](=O)[O-])s1)Nc1cccc(S(=O)(=O)NC2=NCCCCC2)c1,26,n,n,n,n
C[C@@H]1CN([C@@H](C)CO)C(=O)c2cc(NC(=O)c3ccccc3)ccc2O[C@@H](C)CCCCO[C@H]1CN(C)CC1CCCCC1,n,n,n,27,x
COc1ccc(C#Cc2ccc([C@@H]3[C@H]4CN(Cc5ccccc5F)CCCCN4[C@H]3CO)cc2)cc1,n,n,x,x,x
COc1ccc(OCc2cc(C(=O)N(C)Cc3nnc(C)o3)no2)c(Cl)c1,n,n,n,n,n
COc1ccc(-c2[nH]ncc2CN2CCCC(C(=O)c3cccc(OC)c3)C2)cc1 (stereo unspecified),18,n,n,n,n
COC(=O)c1c(NC(=O)C2(C)Cc3ccccc3C(=O)O2)sc2c1CCCC2 (stereo unspecified),19,n,x,x,n
C[C@@H]1CN([C@H](C)CO)C(=O)c2cc(C#CC3CCCCC3)cnc2O[C@@H]1CN(C)S(=O)(=O)c1cccc(F)c1,n,n,n,n,x
Cc1noc(C)c1S(=O)(=O)Nc1ccc2c(c1)C(=O)N([C@@H](C)CO)C[C@@H](C)[C@H](CN(C)Cc1ccc(Cl)c(Cl)c1)OCCCC[C@@H](C)O2,20.1,n,x,n,x
CC(C)NC(=S)Nc1c(N)[nH]c(=O)[nH]c1=O,n,n,n,n,n
C[C@H]1CN([C@@H](C)CO)C(=O)c2cc(NC(=O)CCN3CCOCC3)ccc2O[C@H]1CN(C)C(=O)Nc1ccc2c(c1)OCO2,20,n,x,n,x
Cc1ccc(C(=O)N2[C@@H]3CN(C)C(=O)[C@@]2(Cc2ccccc2)[C@H]2C(=O)N(Cc4ccccc4)C(=O)[C@@H]32)cc1,n,n,n,n,n
Cc1noc(C)c1NC(=O)Nc1ccc2c(c1)C(=O)N([C@@H](C)CO)C[C@@H](C)[C@H](CN(C)S(=O)(=O)c1cn(C)cn1)O2,n,n,x,n,x
Clc1cccc(-c2nnc(SCc3nc4ccccc4[nH]3)n2Cc2ccco2)c1,x,x,n,x,n
COc1ccc(CCNC(=O)[C@H](C)NC(=O)N2CCn3c2nc2ccccc23)cc1OC,30,n,n,n,n
C/C=C/c1cccc(-c2nc(C(=O)NC3CCC3)cc3c2[C@@H](CCO)N(S(=O)C(C)(C)C)C3)c1 (stereo partly specified),22,n,n,n,x
CCc1ccc(-c2cc3c(=O)n(CC(=O)NCCCN4CCC(Cc5ccccc5)CC4)nc(C)n3n2)cc1,n,n,n,n,n
CCOC(=O)Cc1csc(NC(=O)CC)n1,x,n,n,x,n
Cc1oc(-c2cccs2)nc1CN1CCN(CCC(C)C)C(CCO)C1 (stereo unspecified),17,n,n,n,n
SMILES,SIRT5 block,ERp5 block,FN deposition inh,MLL AF4-AF9 inh,PDI inh
CC(=O)Nc1ccc(S(=O)(=O)NC2=C(N3CCN(Cc4ccccc4)CC3)C(=O)c3ccccc3C2=O)cc1,n,n,n,41,n
Fc1cccc(Cc2c(-c3ccccc3)nc3ccc(Cl)cn23)c1,n,n,x,n,x
CC(C)C[C@H](NC(=O)c1nc[nH]c1C(=O)NCC(=O)OCc1ccccc1)C(=O)OC(C)(C)C,20.7,n,n,n,n
CCc1cccc(NC(=O)CCCN2C(=O)NC(C)(C)C2=O)c1,n,n,n,n,n
CCC(C(=O)NCCCN1CC(C)CC(C)C1)n1nc(C)c2sc3ccccc3c2c1=O (stereo unspecified),31,n,n,n,n
C=CCOC(=O)[C@@H]1[C@H]2C(=O)O[C@H](c3ccccc3)[C@H](c3ccccc3)N2[C@H](c2ccc(OCCOC(=O)[C@@H]3C[C@@H]4C(=O)N[C@@H](Cc5ccccc5)C(=O)N4[C@@H]3c3ccc(O)cc3)cc2)[C@@]12C(=O)Nc1ccc(I)cc12,19,n,x,n,x
Cn1c(SCc2cccc(F)c2)nnc1-c1ccncc1,15.3,n,n,n,n
Cc1c(N)cc(S(=O)(=O)O)cc1NC(=O)c1cccc([N+](=O)[O-])c1,28,n,n,n,n
COc1ccc(C2CC(=O)C(C=NCCO)=C(O)C2)cc1OC (stereo unspecified),x,x,n,x,n
COc1ccc(-n2nnnc2SCC(=O)NNC(=O)c2ccc([N+](=O)[O-])cc2)cc1,x,x,n,x,n
O=C(O)c1ccccc1NS(=O)(=O)c1ccc(N/N=C/c2cccc(O)c2O)c([N+](=O)[O-])c1,n,n,n,n,n
COc1ccc(Nc2oc(COc3ccccc3OC)nc2C#N)cc1,28.4,n,n,n,n
CN(Cc1cnn(-c2ccc(F)cc2)c1)C(=O)[C@H]1O[C@@H](n2ccc(N)nc2=O)[C@H](O)[C@@H]1O,n,n,n,n,x
CC(C)CC#Cc1ccc2c(c1)O[C@H](CN(C)C(=O)C1CCCCC1)[C@H](C)CN([C@H](C)CO)S2(=O)=O,n,n,n,n,x
CC(=O)NC(CCc1ccc(Cl)c(Cl)c1)c1cccc(O)c(=O)c1 (stereo unspecified),x,n,n,30.4,n
O=C(COc1ccc(F)cc1)c1ccc2c(c1)CCCC2,x,x,x,x,n
COc1ccccc1NC(=O)N1CCCCN2[C@H](C1)[C@@H](c1ccc(C#CC3CCCC3)cc1)[C@@H]2CO,16,n,x,n,x
O=C(Nc1ccc(C(F)(F)F)cc1)N1C[C@@H]2N[C@H](C1)C2c1ccc(-c2cccc(F)c2)cc1 (stereo partly specified),15!,n,n,n,x
Cc1ccc(OCCCC(=O)Nc2cc(S(=O)(=O)N3CCOCC3)ccc2N2CCOCC2)cc1,n,n,n,n,n
COC1(OC)C(/C=C/c2ccc(C)cc2)C(C#N)(C#N)C1(OC)OC (stereo unspecified),x,x,n,x,n
CC(=O)N1CCC2(CC1)C/C(=N\NC(=S)Nc1ccccc1C)c1cc(O)ccc1O2,21,n,n,n,n
